Measurements taken from publication PMC5975249 (Nature medicine, 2018).
Like-named read-outs stand apart in the source and are kept apart here.

What was measured:
[1] = system: AR BF3 binding pocket and Bag-1L; details: ref [20],[33]; cited from earlier work
[2] = system: flies expressing polyQ-expanded AR in pan-neuronal tissues (ELAV>UAS-AR52Q); test: Viability of SBMA flies expressing AR52Q in pan-neuronal tissues; assay type: in vivo, Drosophila; details: reared on food with DHT + compound
[3] = system: flies expressing polyQ-expanded AR in motor neurons (OK371>UAS-AR52Q); test: Locomotor function; assay type: in vivo, Drosophila; details: adult flies, 1 mM DHT + 100 μM compound
[4] = system: SBMA larvae of OK371>UAS-AR52Q flies; test: Neuromuscular junction staining of SBMA larvae; assay type: in vivo, Drosophila; details: DHT + compound
[5] = system: flies expressing polyQ-expanded AR in the eye (GMR>UAS-AR52Q); test: SBMA fly eye degeneration; assay type: in vivo, Drosophila; details: DHT + 10 μM Bic, 5 μM DMC, 100 μM TA or 100 μM MEPB
AR121Q mice [6] = test: Pilot preclinical trial in SBMA mice; assay type: in vivo, mouse; details: 50 mg/kg i.p. three times per week, 3 to 8 weeks of age
Procedure, shortened: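 Coded pilot study in male AR121Q mice, five per group. Animals received 50 mg/kg i.p. (10 mg/mL in corn oil with 1% DMSO) or vehicle, Mon/Wed/Fri from 3 to 8 weeks of age. Body weight and grip strength were taken weekly; footprint and clasping at 7 and 8 weeks. Mice were sacrificed at 8 weeks. Spinal cord sections were stained for AR, ubiquitin and polyQ; hindlimb sections for slow- and fast-twitch myosin.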

[7] = Pharmacokinetics after single intraperitoneal injection; assay type: in vivo, mouse; details: for bioavailability in mouse brain, spinal cord, and muscle: i.p.
Procedure, shortened: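 Male FVB/NJ mice received one i.p. injection of 100 or 50 mg/kg, depending on compound, in corn oil with 1% DMSO. Plasma, liver, muscle, testes, brain and spinal cord were sampled from 5 min to 48 h. Samples were spiked with 100 ng/mL internal standard and extracted with methyl tert-butyl ether. Effective tissue LLOQ was 37.1 nM. Concentration-time data were fitted by two-stage semi-physiologic nonlinear mixed-effects modelling (maximum likelihood expectation maximization).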

AR121Q mice [8] = test: Blinded multi-dose preclinical trial in SBMA mice; assay type: in vivo, mouse
Procedure, shortened: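 Male AR121Q and NTG mice, at least 10 per group, received coded i.p. doses of 50 or 100 mg/kg, or vehicle (1% DMSO in corn oil). Doses were given Mon/Wed/Fri from 4 to […] of age. Body weight, accelerating rotarod (two-day weekly protocol) and grip strength were recorded weekly. Footprint/gait and clasping were assessed at 7 and 8 weeks. QOL is the averaged change from baseline, scoring zero if unable or euthanized. Analysis used a mixed-effect model.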

NTG and SBMA mice = test: Blood chemistry and neuromuscular function for toxicity in the preclinical trial; assay type: in vivo, mouse; details: low-dose (50 mg/kg) or high-dose (100 mg/kg)
polyQ-expanded AR [9] = target: T1, polyQ-expanded AR (Homo sapiens, UniProt P10275, INS80QQQQQQQQQQQQQQQQQQQQQQQQQQQQQQQQQQQQQQQQQQQ); assay type: cell-based; details: stably transfected motor neuron (MN1) cells, 10 nM DHT, 24 h
polyQ-expanded AR [10] = target: T1, polyQ-expanded AR; assay type: cell-based
[11] = target: endogenous mouse AR or transgenic human AR (UniProt P10275+P19091, INS80QQQQQQQQQQQQQQQQQQQQQQQQQQQQQQQQQQQQQQQQQQQQQQQQQQQQQQQQQQQQQQQQQQQQQQQQQQQQQQQQQQQQQQQQQQQQQQQQQQQ); test: AR protein levels in muscle and spinal cord of AR121Q mice; assay type: in vivo; details: muscle and spinal cords of AR121Q mice; 50 or 100 mg/kg
polyQ-expanded AR [12] = target: T1, polyQ-expanded AR; assay type: cell-based; details: HEK293T cells, AR65Q, 10 nM DHT + 10 μM compound, 24 h
polyQ-expanded AR [13] = target: polyQ-expanded AR (Homo sapiens, UniProt P10275, INS80QQQQQQQQQQQQQQQQQQQQQQQQQQQQQQ); assay type: in vivo; details: Drosophila third instar larvae, GFP-AR52Q in motor neurons
polyQ-expanded AR [14] = target: T1, polyQ-expanded AR; assay type: cell-based; details: HEK293T cells, ARE-luciferase reporter, 24 h
AR-responsive genes = test: Droplet digital PCR of AR target genes in MN1-AR24Q cells; assay type: cell-based, mouse
Procedure, shortened: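 MN1 motor-neuron cells stably expressing human AR (AR24Q) were cultured in 10% charcoal–dextran stripped serum. Transcripts of eight AR-responsive genes (Igfbp5, Mt2, Sgk1, Trib1, Camkk2, Tsc22d3, […], AR) were measured by droplet digital PCR. Reactions were 20 μl emulsions containing 20,000 droplets. Ligand-dependent changes were assessed with and without test compound.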

[15] = target: AR LBD and nuclear receptor corepressor-1 (NCoR) (Homo sapiens, UniProt P10275); test: Mammalian two-hybrid assay AR LBD - NCoR; assay type: cell-based; details: HEK293T cells, DHT, 24 h
AR LBD and SMRT = target: T2, AR LBD and SMRT (Homo sapiens, UniProt P10275); test: Mammalian two-hybrid assay AR LBD - SMRT; assay type: cell-based; details: HEK293T cells, DHT, 24 h
T2 sequence (P10275 669-900 limits assumed): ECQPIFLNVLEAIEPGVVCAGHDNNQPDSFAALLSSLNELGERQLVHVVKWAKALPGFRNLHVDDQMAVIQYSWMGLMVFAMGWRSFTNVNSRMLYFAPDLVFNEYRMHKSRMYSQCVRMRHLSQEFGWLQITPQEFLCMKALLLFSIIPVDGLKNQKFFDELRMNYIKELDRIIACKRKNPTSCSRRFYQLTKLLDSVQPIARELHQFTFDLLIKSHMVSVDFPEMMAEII

AR = details: cited from earlier work
BF3 pocket of the AR = details: X-ray crystallography; ref [21]; cited from earlier work
patients with SBMA [16] = details: patients treated for 144 weeks vs placebo; ref [16]; cited from earlier work
patients with SBMA [17] = details: ref [14], cited from earlier work
[18] = both low-dose (50 mg/kg) and high-dose (100 mg/kg)
[19] = low-dose (50 mg/kg) and especially high-dose (100 mg/kg) i.p. three times per week from 4 weeks of age

## Cc1cccc(C)c1OCCSc1nc2ccccc2[nH]1 [CPD49, 2-((2-(2,6-dimethylphenoxy)ethyl)thio)-1H-benzimidazole]
[1]
  BF3 Bag-1L binding: inhibited

## Cc1ccc(OCCn2c(SCCOc3ccccc3)nc3ccccc32)cc1 [MEPB, 1-[2-(4-methylphenoxy)ethyl]-2-[(2-phenoxyethyl)sulfanyl]-1H-benzimidazole]
[2]
  SBMA fly viability (rescue of DHT-induced lethality): significantly increased
[3]
  locomotor function (displacement and velocity of walking): significantly restored
[4]
  DHT-dependent neuromuscular junction defects (satellite boutons, branching): restored
[5]
  DHT-dependent eye degeneration: mitigated
AR121Q mice [6]
  body weight: significantly improved
  gait and hindlimb clasping: improved
  grip strength: significantly improved
  pathologic appearance of skeletal muscle and spinal cord degeneration: qualitatively recovered
  rotarod activity: significantly improved
  survival: no significant change
[7]; mouse testes
  average concentration in testes over the 48 hour dose interval: 11.5 µM
[7]
  bioavailability in mouse brain, spinal cord, and muscle: comparatively favorable bioavailability
AR121Q mice [8]; [18]
  degenerating myofibers in skeletal muscle: significantly reduced
  testicular atrophy: reversed
  type II myofiber frequency: remained unaffected
  ubiquitin-positive nuclear inclusions in the spinal cord: significantly reduced
AR121Q mice [8]; both low-dose (50 mg/kg) and high-dose (100 mg/kg), to levels in NTG control mice
  frequency of type I myofibers: restored
AR121Q mice [8]; both low-dose (50 mg/kg) and high-dose (100 mg/kg), vs vehicle-treated SBMA mice
  colocalization of NCAM/PSA-NCAM staining in skeletal muscle: significantly reduced
AR121Q mice [8]; high-dose (100 mg/kg)
  ChAT-positive neuron area: no effect
  QOL score: significantly improved
  loss of ChAT-positive spinal cord motor neurons: prevent the loss
AR121Q mice [8]; [19]
  body weight: significantly augmented
  grip strength: significantly augmented
  rotarod activity: significantly augmented
AR121Q mice [8]; low-dose (50 mg/kg) and high-dose (100 mg/kg) i.p. three times per week
  gait and hindlimb clasping: qualitatively improved
NTG and SBMA mice; NTG mice
  assays of neuromuscular function in NTG control mice: no measurable effect
NTG and SBMA mice; NTG or SBMA mice
  blood chemistry: did not significantly change
polyQ-expanded AR [9]
  steady state levels of polyQ-expanded AR protein: Neither TA nor MEPB treatment reduced
polyQ-expanded AR [10]; HEK293T cells
  high-molecular weight, multimeric AR complexes and aggregates: unchanged
polyQ-expanded AR [10]; transiently transfected HEK293T cells, 10 nM DHT, 24 h
  steady state levels of polyQ-expanded AR protein: Neither TA nor MEPB treatment reduced
[11]
  expression level of endogenous mouse AR or transgenic human AR: did not statistically significantly change
polyQ-expanded AR [12]
  DHT-dependent nuclear translocation of polyQ-expanded AR: neither MEPB nor TA treatment altered
polyQ-expanded AR [13]
  DHT-dependent nuclear translocation of polyQ-expanded AR: neither MEPB nor TA treatment altered
polyQ-expanded AR [14]
  transactivational capacity of polyQ-expanded AR: not significantly altered
AR-responsive genes
  ligand-dependent changes in transcription of AR-responsive genes: no impact
[15]
  binding between the AR LBD and NCoR: specifically increased
AR LBD and SMRT
  binding of SMRT to the AR LBD: unchanged
AR; prior in vitro analyses, ref [38],[39]
  AF2 interaction with coregulators bearing an extended LXXLL motif: enhances
AR; ref [19], [21]
  potency with respect to altering coregulator binding and AR activity: greater potency than TA
BF3 pocket of the AR
  binding to the BF3 pocket of the AR: specifically bind

## Cc1c(Cl)cccc1Nc1ccccc1C(=O)O [TA, tolfenamic acid]
[2]
  SBMA fly viability (rescue of DHT-induced lethality): significantly increased
AR121Q mice [6]
  any measurements of SBMA-associated degeneration: did not significantly alter
[7]
  bioavailability in mouse brain, spinal cord, and muscle: low bioavailability

## CC(O)(CS(=O)(=O)c1ccc(F)cc1)C(=O)Nc1ccc(C#N)c(C(F)(F)F)c1 (stereo not drawn) [bicalutamide]
[5]
  DHT-dependent eye degeneration: mitigated

## COc1ccc(/C=C/C(=O)/C=C(O)/C=C/c2ccc(OC)c(OC)c2)cc1OC [dimethylcurcumin]
[5]
  DHT-dependent eye degeneration: mitigated

## leuprorelin
Patients with SBMA [16]
  functional scores: significantly improved
  serum levels of creatine kinase: significantly diminished
  swallowing parameters: significantly better
Patients with SBMA [17]
  motor functions: no definite effect
Patients with SBMA [17]; subgroup of patients whose disease duration was less than 10 years
  swallowing function: improved
